TCR-CD3 inh: human TCR-CD3 binding inhibition; hit rate 0.37% among 360,000; TAMRA-labeled TCR probe fluorescence, biochemical; inhibition, % at 9.4 µM; AID 651800; in the data active = inhibition above about 19%;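 note: recombinant mutant TCR 2C K166C tagged with TAMRA read by polarization; 0% = receptor in buffer alone and 100% = receptor with positive control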
HTRA1 inhibitor: HTRA1 (human) protease inhibition; Q92743; recombinant HTRA1, FP-rhodamine activity-based probe, fluorescence polarization; hit rate 0.5% among 340,000; inhibition, % at 5.96 µM; in the data active = inhibition above about 36%;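 note: 0% = enzyme with DMSO and 100% = wells lacking enzyme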
ABHD4 inh: ABHD4 (mouse) inhibition, primary FP screen; Q8VD66; purified mABHD4, FP-Rh probe fluorescence polarization; inhibition, % at 8.92 µM; hit rate 0.54% among 370,000;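 active = inhibition exceeding the mean over every tested compound plus 3 SD, cut at about 30% in these data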;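 note: 0% = plate median of compound wells and 100% = S159A mutant with DMSO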
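system = mouse ABHD4 enzyme, wild type | medium = HEPES pH 7.0, NaCl, Pluronic buffer | also added = FP-Rh probe | incubation = Enzyme–compound pre-incubation 45 min, then probe 60 min, both 25 °C | technique = fluorescence polarization, excitation 525 nm, emission 598 nm, BODIPY TMR filters | controls = S159A mutant high control, sample median low control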
SIAE primary: human SIAE inhibition, primary screen. Q9HAT2. SIAE FP-Rh probe binding, fluorescence polarization. inhibition, % at 9.66 µM. hit rate 0.69% among 370,000. AID 1053197;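 active = inhibition above a cutoff: mean of compounds within the control limits plus 3 SD of those, cut at about 17% in these data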;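 note: 0% = plate median of compound wells and 100% = probe without SIAE protein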
PRMT1 FP inh: inhibitors of human PRMT1 | Q99873 | recombinant PRMT1, activity-based probe fluorescence polarization | inhibition, % at 2.79 µM | hit rate 1.3% among 370,000;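 active = inhibition above about 21% made by adding two undisclosed values, limit read from the data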
Target sequence (Q99873 whole entry, looked up): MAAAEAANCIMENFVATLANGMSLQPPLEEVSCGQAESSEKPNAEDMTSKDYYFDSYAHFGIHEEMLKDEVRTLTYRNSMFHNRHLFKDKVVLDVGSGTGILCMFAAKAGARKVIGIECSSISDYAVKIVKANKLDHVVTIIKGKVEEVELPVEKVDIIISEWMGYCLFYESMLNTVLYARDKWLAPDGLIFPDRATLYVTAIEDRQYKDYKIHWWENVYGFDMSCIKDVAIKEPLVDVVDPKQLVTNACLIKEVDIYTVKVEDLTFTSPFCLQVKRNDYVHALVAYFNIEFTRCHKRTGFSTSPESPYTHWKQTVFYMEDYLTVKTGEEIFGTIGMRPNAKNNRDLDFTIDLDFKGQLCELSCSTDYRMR
PRMT1 confirm: confirmation of human PRMT1 inhibitors; shares compounds with PRMT1 FP inh; recombinant His-PRMT1, activity-based probe fluorescence polarization; inhibition, % at 2.79 µM; hit rate 42% among 3,300; AID 687036;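 active = mean inhibition across replicates above the hit cutoff derived for the earlier primary screen, cut at about 22% in these data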
* = called active by the depositor; nt = not tested or not shown. Hits are enriched below; roughly 2.5% of the tested compounds scored in any of these assays.

SMILES	TCR-CD3 inh	HTRA1 inhibitor	ABHD4 inh	SIAE primary	PRMT1 FP inh	PRMT1 confirm
Cc1ccc(N2C(=O)c3cccc4c(N)ccc(c34)C2=O)c2cccnc12	13	11	4	-38	94*	119*
Cc1ccc(C(=O)/C=C/c2ccc(-c3ccc(C)cc3)o2)cc1	2	-11	2	-2	50*	6
Cc1nc2sc(C(=O)NCc3nccs3)c(N)c2c(C)c1Cl	nt	nt	1	-1	4	nt
Nc1ccc2c3c(cccc13)CC2	12	24	17	2	66*	9
COP(=O)(OC)C(NC(=O)OCc1ccccc1)C(C)C (stereo unspecified)	nt	nt	2	5	-3	nt
C/C=C/C(=O)N1CCc2cc(S(=O)(=O)N(C)Cc3ccco3)ccc21	nt	nt	2	2	-6	nt
CN1CCN(C(=S)c2ccc(N(C)C)cc2)CC1	2	-1	0	-1	43*	43*
COC(=O)CN1CCN(C(=O)c2nocc2C)CC1	nt	nt	1	2	-5	nt
O=C(OCc1cn(Cc2cccc(F)c2F)nn1)N1CCCC1	nt	nt	5	1	-5	nt
Cc1cccc(NC(=O)c2cc(-c3ccco3)nc3ccccc23)n1	-13	-8	-10	1	35*	9
O=C1CC(Sc2ncccn2)C(=O)N1c1ccccc1 (stereo unspecified)	6	-4	-4	1	12	nt
CC1(C)Cc2c(c(N3CCOCC3)nc3sc(C(=O)Nc4ccc(Cl)cc4)c(N)c23)CO1	-11	-4	-14	-4	53*	1
CCN(CC)CCn1c2c(c(SCC(=O)Nc3ccccc3Cl)nc1=O)CCCC2	6	4	1	0	-7	nt
CS(=O)(=O)c1ccc(Cl)c(NC(=O)c2cccc(Br)c2)c1	-4	-4	-3	2	-1	nt
CCN(CC)CCn1c2ccccc2c2n[nH]c(=S)nc21	4	10	-5	3	85*	58*
COc1cc(S(=O)(=O)N2CCN(C(=O)c3ccco3)CC2)c(OC)cc1C	-1	1	0	0	1	nt
CN(C)/C=C1/Sc2ccccc2C1=O	-9	1	2	-1	57*	29*
O=C(Nn1c(O)c(C=C2N=c3ccccc3=N2)sc1=S)c1ccccc1Cl	7	1	-3	-10	37*	2
CC(C)n1cc(/C=C/c2cc[n+](C)cc2)c2ccccc21	7	-7	-9	-2	31*	19
O=C(NCCF)C1Nc2ccc(OC(F)(F)F)cc2C2C=CCC12 (stereo unspecified)	1	32	26	5	29*	-1
C[C@H](NC(=O)[C@@H]1Cc2ccccc2CN1)C(=O)Nc1ccc2c(c1)OCO2	1	12	2	5	-5	nt
O=C(Cn1c(=O)oc2cc(S(=O)(=O)N3CCCC3)ccc21)N1CCN(C2CCCCC2)CC1	10	4	6	5	-1	nt
CC1=C(C(=O)Nc2ccccc2)C(c2ccc(C)o2)n2c(s/c(=C\c3ccco3)c2=O)=N1 (stereo unspecified)	-2	7	5	-4	53*	-3
c1ccc(OCc2nnc(SCc3nc4ccccc4[nH]3)n2-c2ccccc2)cc1	nt	nt	3	0	-3	nt
CCC(C)c1ccc(NC(=O)CSc2nnc(-c3cccc(C)c3)n2C)cc1 (stereo unspecified)	nt	nt	-4	-1	-1	nt
SMILES	TCR-CD3 inh	HTRA1 inhibitor	ABHD4 inh	SIAE primary	PRMT1 FP inh	PRMT1 confirm
CCC[C@H]1[C@@H](NC(=O)c2ccc(C)cc2)CC[C@@]23CCCN2C(=O)CCC[C@@H]13	nt	nt	7	-1	3	nt
O=C(N/N=C/C=C/c1ccco1)c1ccncc1	11	10	7	14	3	nt
O=C(Cn1nc(-c2ccccc2)c2ccccc21)Oc1ccccc1	nt	nt	-22	-4	3	nt
COc1cc2ccccc2nn1	-11	3	2	-1	1	nt
Cc1sc2c3ccsc3ccc2[n+]1C	8	-3	6	-2	67*	59*
N#Cc1c(-c2ccco2)c2c([nH]c1=S)CCCC2	-7	0	17	-2	59*	25*
COc1cc(C)c2c(c1C=O)Oc1c(c(C)c(O)c3c1C(O)OC3=O)OC2=O (stereo unspecified)	-8	8	26	-2	38*	-5
Cn1c(=O)c(NC2CCCCC2)c2c3c(cccc31)C(=O)c1ccccc1-2	0	-7	8	-2	77*	41*
CC(/C=N/n1c(-c2ccc(Cl)cc2)n[nH]c1=S)=C\c1ccco1	-8	-12	0	-4	27*	15
CCCC[C@H]1C2CC(OC(=O)Nc3cccc(Br)c3)C(C2)[C@H]2CCCCN21 (stereo partly specified)	nt	nt	1	-4	1	nt
Cc1ccc(-n2c(Cc3cccs3)nnc2SCc2ccc(Br)cc2)cc1	nt	nt	-9	-1	-1	nt
O=C(Nc1ccccc1)C1=C(c2ccccc2)S(=O)(=O)CCS1(=O)=O	13	-1	3	-3	47*	56*
O=c1oc2c3c4c(cc2c(C(F)(F)F)c1CCN1CCOCC1)CCCN4CCC3	0	5	-5	-7	53*	24*
CC(=O)OCCNc1cc(Sc2nc3ccccc3[nH]2)c2nonc2c1[N+](=O)[O-]	-4	-4	19	-6	92*	52*
O=C(CSc1nc(-c2ccc(Cl)cc2)[nH]c(=O)n1)Nc1cccc(Cl)c1	0	nt	-41	-29	51*	0
CCOC(=O)C1C[C@@H](O)C=CC1=O (stereo partly specified)	nt	nt	0	6	2	nt
COc1ccc(S[C@]2(C(=O)N3CCN(c4ncccn4)CC3)CC(=O)N(C(=O)/C=C/c3ccccc3)[C@@H]2c2ccc(OC)cc2)cc1	nt	nt	-5	4	4	nt
COc1ccc(C(c2nnnn2-c2ccc(OC)cc2)N2CCN(C/C=C/c3ccccc3)CC2)cc1 (stereo unspecified)	7	nt	0	1	-5	nt
CCn1c(SCC(=O)Nc2ccc(C(C)C)cc2)nnc1-c1ccc(C(C)(C)C)cc1	nt	nt	6	2	3	nt
CC[C@@H](C)[C@H](NC(=O)OC(C)(C)C)c1nnc(S(=O)(=O)Cc2cc(C)ccc2C)o1	-3	2	29	1	20	nt
CC1CCN(C(=O)c2ccc(S(=O)(=O)N3CCOCC3)cc2)CC1	-8	4	6	1	7	nt
CCOC(=O)c1sc2nc(-c3ccco3)c3c(c2c1N)CC(C)(C)OC3	1	2	20	3	41*	43*
C[C@@H]1OC(c2ccccc2)N(C)[C@H]2C[C@H]3c4[nH]c5cccc(-c6ccccc6)c5c4CCN3C[C@@H]12 (stereo partly specified)	nt	nt	6	3	-1	nt
COc1ccc(N2CSC3=C(C#N)C(c4cc(OC)ccc4OC)CC(=O)N3C2)c(OC)c1 (stereo unspecified)	nt	12	nt	nt	nt	nt
COc1cc2oc3ccccc3c(=O)c2cc1OC	nt	0	nt	nt	nt	nt
CC(=O)Nc1ccc(S[C@@H](CCN2CC[C@H](O)CCC2=O)c2ccccc2)cc1	-2	-2	-4	3	36*	28*

Screening data from PubChem.
